The source made the active and inactive calls. No cut-off for these calls is given here.
Legend:
[1] = target: T1, Peroxisome proliferator-activated receptor delta (Homo sapiens, UniProt Q03181); assay: Agonist activity at human PPAR-delta expressed in african green monkey CV-1 cells after 24 hrs by luciferase reporter gene assay; assay type: functional, cell-based
T1 sequence (Q03181 whole entry): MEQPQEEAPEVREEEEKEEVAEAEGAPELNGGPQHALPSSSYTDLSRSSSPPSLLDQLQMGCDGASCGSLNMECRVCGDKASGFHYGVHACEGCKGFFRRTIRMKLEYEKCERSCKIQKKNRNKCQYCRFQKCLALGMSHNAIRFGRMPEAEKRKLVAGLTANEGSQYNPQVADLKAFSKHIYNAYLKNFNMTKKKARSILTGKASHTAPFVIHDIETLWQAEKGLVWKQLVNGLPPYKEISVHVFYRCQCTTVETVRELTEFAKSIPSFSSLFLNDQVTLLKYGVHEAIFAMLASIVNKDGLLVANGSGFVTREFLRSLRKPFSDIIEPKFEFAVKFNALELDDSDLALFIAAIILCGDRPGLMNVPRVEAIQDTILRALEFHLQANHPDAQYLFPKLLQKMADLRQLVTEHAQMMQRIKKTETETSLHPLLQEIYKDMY
Method in brief: (§1)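 Cell-based co-transfection reporter assay, with EC50 values derived for each PPAR subtype.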

[2] = target: T2, Peroxisome proliferator-activated receptor alpha (Homo sapiens, UniProt Q07869); assay: Agonist activity at human PPAR-alpha expressed in african green monkey CV-1 cells after 24 hrs by luciferase reporter gene assay; assay type: functional, cell-based; method in brief: as §1
T2 sequence (Q07869 whole entry): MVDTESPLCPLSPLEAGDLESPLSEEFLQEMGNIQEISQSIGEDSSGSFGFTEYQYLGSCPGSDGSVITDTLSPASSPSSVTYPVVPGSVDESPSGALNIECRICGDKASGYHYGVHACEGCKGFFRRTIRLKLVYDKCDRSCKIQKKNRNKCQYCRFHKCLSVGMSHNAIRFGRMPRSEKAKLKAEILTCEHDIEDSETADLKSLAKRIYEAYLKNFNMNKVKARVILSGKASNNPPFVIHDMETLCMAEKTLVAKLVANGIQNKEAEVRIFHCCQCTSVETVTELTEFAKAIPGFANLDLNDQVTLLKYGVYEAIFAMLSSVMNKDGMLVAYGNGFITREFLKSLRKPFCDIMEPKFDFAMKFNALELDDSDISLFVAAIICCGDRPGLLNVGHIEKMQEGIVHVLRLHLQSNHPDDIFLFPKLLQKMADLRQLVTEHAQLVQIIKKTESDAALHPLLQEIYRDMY

[3] = target: T3, Peroxisome proliferator-activated receptor gamma (Homo sapiens, UniProt P37231); assay: Agonist activity at human PPAR-gamma expressed in african green monkey CV-1 cells after 24 hrs by luciferase reporter gene assay; assay type: functional, cell-based
T3 sequence (P37231 whole entry): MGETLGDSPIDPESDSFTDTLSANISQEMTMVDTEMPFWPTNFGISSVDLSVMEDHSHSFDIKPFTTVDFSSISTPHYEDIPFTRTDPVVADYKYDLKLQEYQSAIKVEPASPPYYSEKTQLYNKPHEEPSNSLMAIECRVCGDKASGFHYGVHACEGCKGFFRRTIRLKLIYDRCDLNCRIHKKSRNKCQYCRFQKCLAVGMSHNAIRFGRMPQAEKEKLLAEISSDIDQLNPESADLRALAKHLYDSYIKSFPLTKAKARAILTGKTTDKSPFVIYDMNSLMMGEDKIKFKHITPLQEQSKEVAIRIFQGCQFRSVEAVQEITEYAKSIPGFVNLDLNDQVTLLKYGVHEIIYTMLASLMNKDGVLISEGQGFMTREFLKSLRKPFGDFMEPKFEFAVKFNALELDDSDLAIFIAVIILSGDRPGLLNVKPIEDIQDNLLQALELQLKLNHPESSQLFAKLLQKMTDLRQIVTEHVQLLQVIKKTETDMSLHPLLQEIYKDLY

[4] = target: T4, Peroxisome proliferator-activated receptor alpha (Mus musculus) (UniProt P23204); assay: Agonist activity at mouse PPAR-alpha expressed in african green monkey CV-1 cells after 24 hrs by luciferase reporter gene assay; assay type: functional, cell-based
T4 sequence (whole entry): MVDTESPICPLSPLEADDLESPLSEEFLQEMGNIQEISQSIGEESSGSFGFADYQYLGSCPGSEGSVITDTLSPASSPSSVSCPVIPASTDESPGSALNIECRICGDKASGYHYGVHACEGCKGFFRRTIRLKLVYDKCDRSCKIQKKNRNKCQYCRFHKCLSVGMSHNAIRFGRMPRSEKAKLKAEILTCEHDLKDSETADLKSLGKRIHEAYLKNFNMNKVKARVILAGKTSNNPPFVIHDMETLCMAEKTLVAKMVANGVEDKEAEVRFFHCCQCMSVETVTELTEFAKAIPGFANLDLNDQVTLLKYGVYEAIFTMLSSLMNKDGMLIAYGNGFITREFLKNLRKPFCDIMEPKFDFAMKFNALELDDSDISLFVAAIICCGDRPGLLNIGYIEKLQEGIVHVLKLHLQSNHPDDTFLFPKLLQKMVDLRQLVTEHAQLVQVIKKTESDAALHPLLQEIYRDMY

[5] = target: T5, Peroxisome proliferator-activated receptor gamma (Mus musculus) (UniProt P37238); assay: Agonist activity at mouse PPAR-gammaexpressed in african green monkey CV-1 cells after 24 hrs by luciferase reporter gene assay; assay type: functional, cell-based
T5 sequence (whole entry): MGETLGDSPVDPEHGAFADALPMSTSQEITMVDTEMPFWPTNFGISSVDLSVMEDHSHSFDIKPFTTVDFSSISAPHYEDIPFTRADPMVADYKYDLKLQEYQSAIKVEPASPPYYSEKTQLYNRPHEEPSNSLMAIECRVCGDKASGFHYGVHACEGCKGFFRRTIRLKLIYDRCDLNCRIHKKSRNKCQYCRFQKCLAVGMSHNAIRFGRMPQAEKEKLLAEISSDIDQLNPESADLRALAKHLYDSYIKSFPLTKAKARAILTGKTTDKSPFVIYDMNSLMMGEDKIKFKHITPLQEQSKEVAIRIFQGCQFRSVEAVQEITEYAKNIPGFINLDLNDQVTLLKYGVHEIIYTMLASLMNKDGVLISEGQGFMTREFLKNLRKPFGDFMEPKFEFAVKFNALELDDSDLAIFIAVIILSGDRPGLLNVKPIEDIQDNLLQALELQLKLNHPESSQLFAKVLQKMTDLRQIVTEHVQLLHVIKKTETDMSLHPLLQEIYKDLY

[6] = Drug level in LDLR-deficient mouse serum at 60 mg/kg; assay type: ADME, organism-based; parameters: dose 60 mg/kg
Mus musculus [7] = assay: Toxicity in LDLR-deficient mouse assessed as increase in liver weight at 60 mg/kg; assay type: organism-based; parameters: dose 60 mg/kg; conditions: in vivo
Mus musculus [8] = assay: Antiatherogenic effect in HC/HF diet-fed apolipoprotein E-deficient C57BL/6J mouse assessed as increase in HDL-cholesterol at 2 mg/kg/day for 4 weeks; assay type: functional, organism-based
Method in brief: (§2)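 Apoe-/- mice, eight weeks old, fed an atherogenic HC/HF diet (1.25% cholesterol, 21% fat) for 14 weeks. They received 2 mg/kg/day of test agent (n = 7) or vehicle (n = 6) over the final 4 weeks, then were compared with the vehicle group.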

[9] = target: T6, Peroxisome proliferator-activated receptor delta (Homo sapiens) (UniProt Q03181); assay: Binding affinity to human PPAR-delta after 1 hr by TR-FRET assay
T6 sequence (whole entry): T1 sequence (Q03181 whole entry)

Mus musculus [10] = assay: Toxicity in […] diet-fed apolipoprotein E-deficient C57BL/6J mouse assessed as increase in liver weight at 2 mg/kg/day for 4 weeks; assay type: organism-based; conditions: in vivo, 672 h; method in brief: as §2
Mus musculus [11] = assay: Effect on cholesterol homeostasis in HC/HF diet-fed apolipoprotein E-deficient C57BL/6J mouse assessed as effect on ABCA1 gene expression at 2 mg/kg/day for 4 weeks by quantitative RT-PCR; assay type: functional, organism-based; method in brief: as §2
Mus musculus [12] = assay: Toxicity in […] diet-fed apolipoprotein E-deficient C57BL/6J mouse assessed as weight loss at 2 mg/kg/day for 4 weeks; assay type: organism-based; conditions: in vivo, 672 h
Method in brief: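 Eight-week-old Apoe-/- mice were kept on an HC/HF diet (1.25% cholesterol, 21% fat) for 14 weeks, with 2 mg/kg/day dosing (n = 7) or vehicle (n = 6) in the last 4 weeks. Body weight was recorded every week throughout the experimental period and compared between treated and control groups.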

Mus musculus [13] = assay: Toxicity in apolipoprotein E-deficient C57BL/6J mouse assessed as weight loss at 6 mg/kg; assay type: organism-based; parameters: dose 6 mg/kg; conditions: in vivo
Mus musculus [14] = assay: Antiatherogenic effect in apoE-deficient mouse assessed as increase in HDL-cholesterol level at 2 mg/kg/day for 4 weeks
Mus musculus [15] = assay: Effect on cholesterol homeostasis in HC/HF diet-fed apolipoprotein E-deficient C57BL/6J mouse assessed as effect on MCP1 gene expression at 2 mg/kg/day for 4 weeks by quantitative RT-PCR; assay type: functional, organism-based; method in brief: as §2
Mus musculus [16] = assay: Effect on cholesterol homeostasis in HC/HF diet-fed apolipoprotein E-deficient C57BL/6J mouse assessed as effect on CD36 gene expression at 2 mg/kg/day for 4 weeks by quantitative RT-PCR; assay type: functional, organism-based; method in brief: as §2
Mus musculus [17] = assay: Effect on cholesterol homeostasis in HC/HF diet-fed apolipoprotein E-deficient C57BL/6J mouse assessed as effect on VCAM-1 gene expression at 2 mg/kg/day for 4 weeks by quantitative RT-PCR; assay type: functional, organism-based; method in brief: as §2
Mus musculus [18] = assay: Antiatherogenic effect in HC/HF diet-fed apolipoprotein E-deficient C57BL/6J mouse assessed as decrease in IL-6 gene expression at 2 mg/kg/day for 4 weeks by quantitative RT-PCR; assay type: functional, organism-based; method in brief: as §2
[19] = target: T7, Peroxisome proliferator-activated receptor delta (Mus musculus, UniProt P35396); assay: Agonist activity at mouse PPAR-delta expressed in african green monkey CV-1 cells after 24 hrs by luciferase reporter gene assay; assay type: functional, cell-based
T7 sequence (P35396 whole entry): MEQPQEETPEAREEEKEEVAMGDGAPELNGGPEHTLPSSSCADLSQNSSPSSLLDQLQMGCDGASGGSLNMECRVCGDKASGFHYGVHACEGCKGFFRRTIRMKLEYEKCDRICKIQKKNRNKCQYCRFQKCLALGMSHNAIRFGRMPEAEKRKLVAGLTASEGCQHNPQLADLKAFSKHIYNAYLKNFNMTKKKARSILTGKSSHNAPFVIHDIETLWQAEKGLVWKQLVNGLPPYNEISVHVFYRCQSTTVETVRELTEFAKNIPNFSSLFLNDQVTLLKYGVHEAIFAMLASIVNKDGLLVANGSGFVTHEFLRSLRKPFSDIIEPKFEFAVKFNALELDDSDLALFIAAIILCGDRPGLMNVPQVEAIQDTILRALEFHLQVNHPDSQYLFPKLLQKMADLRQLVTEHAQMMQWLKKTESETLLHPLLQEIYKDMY

[20] = target: Peroxisome proliferator-activated receptor delta (Homo sapiens) (UniProt Q03181); assay: Binding affinity to human PPAR-delta after 1 hr by TR-FRET assay
Mus musculus [21] = assay: Effect on cholesterol homeostasis in HC/HF diet-fed apolipoprotein E-deficient C57BL/6J mouse assessed as effect on Il-10 gene expression at 2 mg/kg/day for 4 weeks by quantitative RT-PCR; assay type: functional, organism-based; method in brief: as §2
Mus musculus [22] = assay: Toxicity in apolipoprotein E-deficient C57BL/6J mouse assessed as weight loss at 60 mg/kg; assay type: organism-based; parameters: dose 60 mg/kg; conditions: in vivo
Mus musculus [23] = assay: Toxicity in apolipoprotein E-deficient C57BL/6J mouse assessed as weight loss at 5 mg/kg; assay type: organism-based; parameters: dose 5 mg/kg; conditions: in vivo
Mus musculus [24] = assay: Effect on cholesterol homeostasis in HC/HF diet-fed apolipoprotein E-deficient C57BL/6J mouse assessed as effect on ICAM-1 gene expression at 2 mg/kg/day for 4 weeks by quantitative RT-PCR; assay type: functional, organism-based; method in brief: as §2
Mus musculus [25] = assay: Antiatherogenic effect in HC/HF diet-fed apolipoprotein E-deficient C57BL/6J mouse assessed as decrease in lesion fatty streak in aorta at 2 mg/kg/day for 4 weeks; assay type: functional; parameters: scale not given: the % may be the effect or the level left
Method in brief: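 ApoE-/- mice were 8 weeks old at start. They were fed an HC/HF atherogenic diet (1.25% cholesterol, 21% fat) for 14 weeks and dosed at 2 mg/kg/day over the last 4 weeks (treated n = 7, vehicle n = 6). Mice were weighed weekly. Lesion fatty streak extent was scored throughout the aorta against vehicle.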

Work on `Cc1cc([Se]Cc2sc(-c3ccc(C(F)(F)F)c(F)c3)nc2C)ccc1OC(C)(C)C(=O)O` yielded an EC50 [1] of 1.8 nM, an EC50 [2] of 24.6 nM and an EC50 [3] of 290 nM.
With `Cc1cc(SCc2sc(-c3ccc(C(F)(F)F)c(F)c3)nc2C)ccc1OCC(=O)O` the Activity [4] was “Active”, the Activity [5] was “Active” and the Cmax [6] was 21 µM. The Activity (Mus musculus [7]) was “Toxic” and the Activity (Mus musculus [8]) was “Active”.
Molecule `Cc1cc([Se]Cc2sc(-c3ccc(C(F)(F)F)cc3)nc2C)ccc1OC(C)(C)C(=O)O` has an EC50 [1] of 4.5 nM, an EC50 [2] of 15.2 nM and an EC50 [3] of 100 nM.
Work on `CCC(Oc1ccc([Se]Cc2sc(-c3ccc(C(F)(F)F)c(F)c3)nc2C)cc1C)C(=O)O` (stereo unspecified) yielded an EC50 [1] of 7 nM, an EC50 [2] of over 1000 nM and an EC50 [3] of 271 nM.
With `Cc1cc([Se]Cc2sc(-c3ccc(C(F)(F)F)cc3)nc2C)ccc1OCC(=O)O` the Activity [4] was “inactive”, the Activity [9] was “Active” and the Activity (Mus musculus [10]) was “Non-toxic”. For the same molecule, the Activity (Mus musculus [11]) was “inactive”, the Activity (Mus musculus [12]) was “Non-toxic” and the Activity (Mus musculus [13]) was “Toxic”. For the same molecule, the Activity [5] was “inactive”, the EC50 [1] was 0.9 nM and the Activity (Mus musculus [14]) was “Active”. The EC50 [2] was over 1000 nM, the Activity (Mus musculus [15]) was “inactive” and the Activity (Mus musculus [16]) was “inactive”. For the same molecule, the Activity (Mus musculus [17]) was “inactive”, the Activity (Mus musculus [18]) was “Active” and the EC50 [19] was 2.3 nM. The Activity [20] was “Active”, the Activity (Mus musculus [21]) was “inactive” and the Activity (Mus musculus [22]) was “Toxic”. For the same molecule, the Activity (Mus musculus [23]) was “Toxic”, the Activity (Mus musculus [24]) was “inactive” and the EC50 [3] was over 1000 nM. It also gave an Activity (Mus musculus [25]) of 25%.

From ChEMBL document CHEMBL1629438, “Selective peroxisome proliferator-activated receptor δ isosteric selenium agonists as potent anti-atherogenic agents in vivo” (Bioorg Med Chem Lett, 2010)
